Measured values taken from ChEMBL document CHEMBL2086320, “New synthetic inhibitors of fatty acid synthase with anticancer activity” (J Med Chem, 2012).
One block for each compound: values may come before it. Calls of active or inactive are those of the source. The calls are words filed in the database; no cut-off is given here.

Assays:
Mus musculus [1] = assay: Toxicity against C57BL/6J mouse assessed as weight loss at 30 mg/kg, ip administered as single dose measured after 24 hrs; assay type: organism-based; parameters: dose 30 mg/kg, route intraperitoneal; details: in vivo
In short: (§1)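 Male C57BL/6J mice, 12 weeks, 23-25 g, acclimatized one week on standard chow, 12 h/12 h light/dark, 22 °C; 4 per group. Fasted 12 h during dark cycle, then one i.p. injection (0.5 mL) of compound or vehicle (DMSO dissolved in RPMI 1640). Free access to chow for 24 h, then body weight recorded and behaviour observed. Weight data mean ± SEM, n=4.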

Mus musculus [2] = assay: Toxicity against C57BL/6J mouse assessed as signs of suffering at 30 mg/kg, ip administered as single dose measured after 24 hrs; assay type: organism-based; parameters: dose 30 mg/kg, route intraperitoneal; details: in vivo; in short: as §1
SK-BR-3 [3] = assay: Effect on total ERK1/2 protein levels in human SKBR3 cells up to 24 hrs; assay type: functional, cell-based
In short: (§2)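 SK-Br3 cells treated for set times (6, 12 or 24 h; p-HER2 also at 2 h), trypsinized, and lysed in Tris pH 7.5/EDTA/NaCl/PMSF buffer. Equal protein resolved by SDS-PAGE (3-8% gel for HER2 forms, 4-12% gel for AKT/ERK). Blots blocked in 2.5% milk/TBS-T, primary antibody overnight at 4 °C, HRP secondary, chemiluminescence; β-actin reprobe as loading control. At least two independent experiments.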

AU565 = assay: Cytotoxicity against human AU565 cells; assay type: functional, cell-based
In short: (§3)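 MTT colorimetric assay: cells seeded at 5 or 7 x 10³ cells/well, attached overnight, then given fresh medium with a range of compound concentrations for 48 h at 37 °C, 5% CO2. MTT added for 3 h, formazan dissolved in DMSO, absorbance read at 570 or 540 nm. IC50 as mean±SEM from at least two independent experiments in duplicate or triplicate.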

[4] = molecular target: Receptor tyrosine-protein kinase erbB-2 (Homo sapiens) (UniProt P04626); assay: Inhibition of HER2 signaling in human SK-BR-3 cells up to 24 hrs; assay type: cell-based; in short: as §2
[5] = molecular target: Receptor tyrosine-protein kinase erbB-2 (Homo sapiens) (UniProt P04626); assay: Inhibition of HER2 phosphorylation in human SK-BR-3 cells after 6 hrs by Western blot analysis; assay type: cell-based
In short: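 SK-Br3 cells treated for 6, 12 or 24 h, harvested with trypsin-EDTA, lysed in Tris-HCl pH 7.5/EDTA/NaCl/PMSF buffer at 4 °C. Equal protein run on 3-8% SDS-PAGE and transferred to nitrocellulose. Membranes probed overnight at 4 °C with anti-phospho-HER2 mouse monoclonal, then peroxidase secondary and chemiluminescence. Re-probed for β-actin as loading control. Gels are representative of at least two independent experiments.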

NCI-H460 = assay: Cytotoxicity against human H460 cells; assay type: functional, cell-based; in short: as §3
SK-OV-3 = assay: Cytotoxicity against human SKOV3 cells; assay type: functional, cell-based; in short: as §3
SK-BR-3 [6] = assay: Effect on total HER protein levels in human SKBR3 cells up to 24 hrs; assay type: functional, cell-based; in short: as §2
[7] = molecular target: Carnitine O-palmitoyltransferase 1, liver isoform (Rattus norvegicus, UniProt P32198); assay: Stimulation of rat CPT1A expressed in Pichia pastoris mitochondrial using [3H]carnitine after 3 mins by forward exchange method; assay type: ADME; details: 0.05 h
In short: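 Mitochondria isolated from GS115 Pichia pastoris expressing rat CPT1A, used in a forward exchange assay with 200 µM inhibitor, 2 mM L-[³H]carnitine, 80 µM palmitoyl-CoA, 20 mM HEPES pH 7.0, 1% fatty-acid-free albumin and 40-75 mM KCl. Incubated 3 min at 30 °C, stopped with perchloric acid, butanol-extracted [³H]palmitoylcarnitine counted. Mean±SEM of at least three independent mitochondrial preparations.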

FASN/HER2 (Homo sapiens) [8] = molecular target: T1, FASN/HER2 (Homo sapiens) (UniProt P04626+P49327); assay: Inhibition of FASN/HER2 in human SK-BR-3 cells assessed as reduction in p-ERK1/2 levels after 6 hrs by Western blot analysis; assay type: cell-based; in short: as §2
SK-BR-3 [9] = assay: Effect on total AKT protein levels in human SKBR3 cells up to 24 hrs; assay type: functional, cell-based; in short: as §2
Mus musculus [10] = assay: Toxicity against C57BL/6J mouse assessed as distress at 30 to 75 mg/kg, ip administered as single dose measured after 24 hrs; assay type: organism-based; parameters: dose 30-75 mg/kg, route intraperitoneal; details: in vivo; in short: as §1
HepG2 = assay: Cytotoxicity against human HepG2 cells; assay type: functional, cell-based; in short: as §3
Mus musculus [11] = assay: Toxicity against C57BL/6J mouse assessed as altered behaviour at 30 to 75 mg/kg, ip administered as single dose measured after 24 hrs; assay type: organism-based; parameters: dose 30-75 mg/kg, route intraperitoneal; details: in vivo; in short: as §1
HCT-116 = assay: Cytotoxicity against human HCT116 cells; assay type: functional, cell-based; in short: as §3
SK-BR-3 [12] = assay: Induction of apoptosis in human SKBR3 cells assessed as cleavage of PARP by Western blot analysis; assay type: functional, cell-based; details: TDE = time-dependent effect
In short: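 SK-Br3 cells treated for up to 48 h, then immunoblotted for PARP on a 4-12% SDS gel. Intact PARP at 116 kDa, cleavage fragment at 89 kDa. Chemiluminescent detection with β-actin reprobe as loading control. At least two independent experiments.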

Mus musculus [13] = assay: Toxicity against C57BL/6J mouse assessed as signs of suffering at 30 to 75 mg/kg, ip administered as single dose measured after 24 hrs; assay type: organism-based; parameters: dose 30-75 mg/kg, route intraperitoneal; details: in vivo; in short: as §1
[14] = Cytotoxicity against human HCC827 cells; assay type: functional, cell-based; in short: as §3
MCF7 = assay: Cytotoxicity against human MCF7 cells; assay type: functional, cell-based; in short: as §3
FASN/HER2 (Homo sapiens) [15] = molecular target: T1, FASN/HER2 (Homo sapiens); assay: Inhibition of FASN/HER2 in human SK-BR-3 cells assessed as reduction in p-AKT levels after 6 hrs by Western blot analysis; assay type: cell-based; in short: as §2
[16] = Selectivity ratio of IC50 for human HL7702 cells to IC50 for human SKBR3 cells; assay type: ADME, cell-based; details: HL7702 cells (normal) versus SKBR3 cells, read-out: Ratio IC50
A549 = assay: Cytotoxicity against human A549 cells; assay type: functional, cell-based; in short: as §3
[17] = Selectivity ratio of IC50 for human HMEpC cells to IC50 for human SKBR3 cells; assay type: ADME, cell-based, SK-BR-3; details: HMEpC cells (normal) versus SKBR3 cells, read-out: Ratio IC50
SK-HEP1 = assay: Cytotoxicity against human SKHEP1 cells; assay type: functional, cell-based; in short: as §3
ZR-75-1 = assay: Cytotoxicity against human ZR-75-1 cells; assay type: functional, cell-based; in short: as §3
Mus musculus [18] = assay: Toxicity against C57BL/6J mouse assessed as weight loss at 30 to 75 mg/kg, ip administered as single dose measured after 24 hrs; assay type: organism-based; parameters: dose 30-75 mg/kg, route intraperitoneal; details: in vivo; in short: as §1
SK-BR-3 [19] = assay: Cytotoxicity against human SKBR3 cells; assay type: functional, cell-based
In short: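 SK-Br3 cells (McCoy's 5A, 10% FBS) in MTT assay: seeded at 5 or 7 x 10³ cells/well, attached overnight, exposed 48 h to a range of concentrations. MTT 3 h at 37 °C, formazan in DMSO, absorbance at 570 or 540 nm. IC50 as mean±SEM of two independent experiments in triplicate.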

[20] = Antiproliferative activity against human HMEpC cells; assay type: cell-based; in short: as §3
BT-20 = assay: Cytotoxicity against human BT20 cells; assay type: functional, cell-based; in short: as §3
SK-BR-3 [21] = assay: Cytotoxicity against human SKBR3 cells transfected with FASN specific siRNA assessed as cell death up to 10 uM by MTT assay; assay type: functional, cell-based
In short: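 SK-Br3 cells transfected with a pool of three FASN-specific siRNAs (72 h), run alongside control-transfected cells. MTT viability read after 24 h compound exposure instead of 48 h. Knockdown checked by FASN immunoblot with β-actin. Mean±SEM of three experiments in duplicate; Student's t-test against the same concentration in control-transfected cells.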

A-431 = assay: Cytotoxicity against human A431 cells; assay type: functional, cell-based; in short: as §3
Bel-7402 = assay: Cytotoxicity against human Bel7402 cells; assay type: functional, cell-based; in short: as §3
SK-BR-3 [22] = assay: Effect on total HER2 protein levels in human SKBR3 cells up to 6 hrs by Western blot analysis; assay type: functional, cell-based; in short: as §2
SK-BR-3 [23] = assay: Effect on total HER2 protein levels in human SKBR3 cells up to 6 hrs by ELISA; assay type: functional, cell-based
PANC-1 = assay: Cytotoxicity against human PANC1 cells; assay type: functional, cell-based; in short: as §3
[24] = Antiproliferative activity against human HL7702 cells; assay type: cell-based; details: L02; in short: as §3
SK-BR-3 [25] = assay: Cytotoxicity against human SKBR3 cells after 48 hrs by MTT assay; assay type: functional, cell-based; details: SK-BR-3, 48 h; in short: as §3
[26] = molecular target: Receptor tyrosine-protein kinase erbB-2 (Homo sapiens) (UniProt P04626); assay: Inhibition of HER2 phosphorylation in human SK-BR-3 cells after 2 hrs by Western blot analysis; assay type: cell-based; in short: as §2
MDA-MB-231 = assay: Cytotoxicity against human MDA-MB-231 cells; assay type: functional, cell-based; in short: as §3
Mus musculus [27] = assay: Toxicity against C57BL/6J mouse assessed as change in food intake at 30 to 75 mg/kg, ip administered as single dose measured after 24 hrs; assay type: organism-based; parameters: dose 30-75 mg/kg, route intraperitoneal; details: in vivo; in short: as §1
[28] = molecular target: Fatty acid synthase (Homo sapiens) (UniProt P49327); assay: Inhibition of FASN in human SK-BR-3 cells assessed as oxidation of NADPH at 4 uM after 24 hrs by Spectrophotometric analysis relative to control; assay type: cell-based
Sequence of Fatty acid synthase (Homo sapiens) (P49327 whole entry, looked up): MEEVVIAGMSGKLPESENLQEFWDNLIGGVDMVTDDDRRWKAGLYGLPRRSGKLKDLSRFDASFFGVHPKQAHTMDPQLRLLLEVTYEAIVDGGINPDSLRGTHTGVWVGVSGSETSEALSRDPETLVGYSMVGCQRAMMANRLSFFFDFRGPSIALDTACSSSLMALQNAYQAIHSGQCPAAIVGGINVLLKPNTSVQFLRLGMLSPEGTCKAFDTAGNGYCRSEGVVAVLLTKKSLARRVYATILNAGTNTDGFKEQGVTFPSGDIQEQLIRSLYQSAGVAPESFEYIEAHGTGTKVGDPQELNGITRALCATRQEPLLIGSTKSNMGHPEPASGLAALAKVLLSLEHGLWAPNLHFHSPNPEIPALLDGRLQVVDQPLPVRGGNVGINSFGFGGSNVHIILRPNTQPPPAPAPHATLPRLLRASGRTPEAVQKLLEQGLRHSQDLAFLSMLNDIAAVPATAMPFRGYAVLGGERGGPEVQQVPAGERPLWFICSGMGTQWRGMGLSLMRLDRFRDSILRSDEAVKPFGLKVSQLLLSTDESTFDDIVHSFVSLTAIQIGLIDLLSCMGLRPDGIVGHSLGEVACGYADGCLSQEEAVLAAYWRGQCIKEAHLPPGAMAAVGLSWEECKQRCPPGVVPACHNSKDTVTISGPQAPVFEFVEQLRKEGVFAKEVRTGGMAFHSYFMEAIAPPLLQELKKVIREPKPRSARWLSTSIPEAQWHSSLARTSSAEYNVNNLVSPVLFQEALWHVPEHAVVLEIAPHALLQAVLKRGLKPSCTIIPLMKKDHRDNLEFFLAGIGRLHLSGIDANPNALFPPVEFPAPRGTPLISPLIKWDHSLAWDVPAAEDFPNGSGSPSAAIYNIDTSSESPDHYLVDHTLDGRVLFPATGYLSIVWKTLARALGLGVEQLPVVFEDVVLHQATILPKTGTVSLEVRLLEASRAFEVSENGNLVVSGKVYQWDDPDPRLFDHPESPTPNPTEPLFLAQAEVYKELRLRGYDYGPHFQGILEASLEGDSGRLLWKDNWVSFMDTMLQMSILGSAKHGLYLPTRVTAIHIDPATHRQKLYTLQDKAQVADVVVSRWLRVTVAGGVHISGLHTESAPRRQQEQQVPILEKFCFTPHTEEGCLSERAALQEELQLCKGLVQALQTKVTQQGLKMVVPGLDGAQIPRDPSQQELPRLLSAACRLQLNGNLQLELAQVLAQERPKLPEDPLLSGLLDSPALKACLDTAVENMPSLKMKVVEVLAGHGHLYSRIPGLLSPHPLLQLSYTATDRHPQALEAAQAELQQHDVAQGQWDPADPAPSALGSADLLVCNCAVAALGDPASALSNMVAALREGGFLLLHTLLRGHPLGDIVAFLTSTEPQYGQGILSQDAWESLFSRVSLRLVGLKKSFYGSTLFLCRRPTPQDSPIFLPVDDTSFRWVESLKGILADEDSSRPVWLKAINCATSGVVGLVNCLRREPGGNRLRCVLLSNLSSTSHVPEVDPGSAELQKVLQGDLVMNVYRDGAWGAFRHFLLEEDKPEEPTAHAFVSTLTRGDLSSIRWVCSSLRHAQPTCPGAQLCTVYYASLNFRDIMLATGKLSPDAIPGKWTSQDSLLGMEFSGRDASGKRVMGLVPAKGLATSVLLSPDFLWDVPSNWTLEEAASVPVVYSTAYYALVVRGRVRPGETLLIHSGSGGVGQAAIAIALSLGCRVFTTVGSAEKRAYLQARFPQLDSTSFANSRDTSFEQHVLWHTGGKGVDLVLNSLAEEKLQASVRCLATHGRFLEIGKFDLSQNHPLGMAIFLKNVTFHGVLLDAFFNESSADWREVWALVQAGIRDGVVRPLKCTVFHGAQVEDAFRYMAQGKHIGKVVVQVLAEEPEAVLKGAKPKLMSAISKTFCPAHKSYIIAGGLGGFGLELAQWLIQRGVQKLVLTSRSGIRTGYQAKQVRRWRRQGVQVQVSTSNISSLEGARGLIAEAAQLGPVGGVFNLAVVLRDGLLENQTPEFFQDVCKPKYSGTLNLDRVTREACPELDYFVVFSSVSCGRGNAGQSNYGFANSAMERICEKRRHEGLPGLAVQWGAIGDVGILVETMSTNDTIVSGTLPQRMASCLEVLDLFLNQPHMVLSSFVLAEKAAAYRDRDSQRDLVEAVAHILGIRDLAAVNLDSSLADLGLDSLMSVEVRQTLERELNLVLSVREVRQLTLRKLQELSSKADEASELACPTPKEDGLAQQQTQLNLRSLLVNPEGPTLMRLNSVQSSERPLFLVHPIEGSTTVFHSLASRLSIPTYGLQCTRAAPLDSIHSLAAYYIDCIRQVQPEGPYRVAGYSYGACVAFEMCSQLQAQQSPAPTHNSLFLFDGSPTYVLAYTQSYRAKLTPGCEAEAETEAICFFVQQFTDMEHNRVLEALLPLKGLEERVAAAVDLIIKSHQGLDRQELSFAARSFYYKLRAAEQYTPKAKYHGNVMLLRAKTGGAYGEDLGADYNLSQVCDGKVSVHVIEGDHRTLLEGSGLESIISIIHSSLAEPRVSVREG

Sequence of Receptor tyrosine-protein kinase erbB-2 (Homo sapiens) (P04626 whole entry): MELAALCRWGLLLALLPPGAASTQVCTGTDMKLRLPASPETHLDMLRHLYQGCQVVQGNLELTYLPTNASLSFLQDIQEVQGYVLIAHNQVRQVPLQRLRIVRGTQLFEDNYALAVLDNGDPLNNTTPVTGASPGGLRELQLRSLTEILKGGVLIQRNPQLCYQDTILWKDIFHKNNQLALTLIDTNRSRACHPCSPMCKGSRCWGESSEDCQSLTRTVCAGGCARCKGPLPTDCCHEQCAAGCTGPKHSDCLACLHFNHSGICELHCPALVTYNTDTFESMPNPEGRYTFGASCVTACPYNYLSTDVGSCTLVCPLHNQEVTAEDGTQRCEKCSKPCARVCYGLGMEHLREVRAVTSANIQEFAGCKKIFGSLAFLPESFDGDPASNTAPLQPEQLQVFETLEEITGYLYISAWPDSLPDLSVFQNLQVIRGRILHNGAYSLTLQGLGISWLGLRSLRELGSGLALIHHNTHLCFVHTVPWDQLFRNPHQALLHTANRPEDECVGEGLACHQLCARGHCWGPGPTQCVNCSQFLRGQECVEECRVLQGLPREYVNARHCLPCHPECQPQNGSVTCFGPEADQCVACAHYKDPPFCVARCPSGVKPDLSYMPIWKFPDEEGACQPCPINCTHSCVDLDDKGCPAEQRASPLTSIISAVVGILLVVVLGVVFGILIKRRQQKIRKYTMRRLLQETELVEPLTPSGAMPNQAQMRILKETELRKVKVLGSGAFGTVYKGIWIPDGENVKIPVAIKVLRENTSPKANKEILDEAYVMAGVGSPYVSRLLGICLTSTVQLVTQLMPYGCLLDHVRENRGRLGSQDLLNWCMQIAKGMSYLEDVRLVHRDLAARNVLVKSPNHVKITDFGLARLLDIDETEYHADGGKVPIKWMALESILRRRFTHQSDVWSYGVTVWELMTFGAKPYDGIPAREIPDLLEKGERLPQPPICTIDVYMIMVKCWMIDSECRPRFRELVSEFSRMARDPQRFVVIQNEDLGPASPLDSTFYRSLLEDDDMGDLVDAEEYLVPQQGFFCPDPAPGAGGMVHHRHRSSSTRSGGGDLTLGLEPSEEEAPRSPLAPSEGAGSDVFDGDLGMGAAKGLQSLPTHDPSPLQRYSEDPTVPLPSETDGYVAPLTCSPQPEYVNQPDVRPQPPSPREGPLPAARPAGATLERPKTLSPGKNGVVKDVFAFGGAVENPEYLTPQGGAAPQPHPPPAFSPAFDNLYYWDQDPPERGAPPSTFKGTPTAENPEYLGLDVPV
T1 sequence (P04626 whole entry, looked up): as the sequence (P04626 whole entry) above
T1 sequence (P49327 whole entry, looked up): as the sequence (P49327 whole entry, looked up) above

SMILES: C=C1C(=O)O[C@H](CCCCCCCC)[C@H]1C(=O)O (relative stereo)
- Activity (Mus musculus [1]): 21%
- Activity (Mus musculus [2]): Toxic

- inhibition [4]: Active
- inhibition [5]: Active
- inhibition (FASN/HER2 (Homo sapiens) [8]): Active
- inhibition (FASN/HER2 (Homo sapiens) [15]): Active
- inhibition [26]: Active
- inhibition [28]: 90%
SMILES: O=C(Oc1ccc(-c2ccc(OC(=O)c3cc(O)c(O)c(O)c3)cc2)cc1)c1cc(O)c(O)c(O)c1
- Activity (SK-BR-3 [3]): inactive
- IC50 (AU565): 24 µM
- IC50 (NCI-H460): 9 µM
- IC50 (SK-OV-3): 5 µM
- Activity (SK-BR-3 [6]): inactive
- Activity [7]: Non-toxic
- Activity (SK-BR-3 [9]): inactive
- Activity (Mus musculus [10]): Non-toxic
- IC50 (HepG2): 70 µM
- Activity (Mus musculus [11]): Non-toxic
- IC50 (HCT-116): 4 µM
- Activity (SK-BR-3 [12]): tde
- Activity (Mus musculus [13]): Non-toxic
- IC50 [14]: 14 µM
- IC50 (MCF7): 3.8 µM
- selectivity ratio [16]: 10
- IC50 (A549): 17 µM
- selectivity ratio [17]: 8
- IC50 (SK-HEP1): 56 µM
- IC50 (ZR-75-1): 1.9 µM
- Activity (Mus musculus [18]): Non-toxic
- IC50 (SK-BR-3 [19]): 4 µM
- IC50 [20]: 31 µM
- IC50 (BT-20): 17 µM
- Activity (SK-BR-3 [21]): inactive
- IC50 (A-431): 1.4 µM
- IC50 (Bel-7402): 40 µM
- Activity (SK-BR-3 [22]): inactive
- Activity (SK-BR-3 [23]): inactive
- IC50 (PANC-1): 2.1 µM
- IC50 [24]: 41 µM
- IC50 (SK-BR-3 [25]): 4 µM
- IC50 (MDA-MB-231): 5 µM
- Activity (Mus musculus [27]): Non-toxic
